Source: PubChem (The Scripps Research Institute Molecular Screening Center)
PRMT1 inh: inhibitors of human PRMT1 | Q99873 | recombinant PRMT1, activity-based probe fluorescence polarization | inhibition, % at 2.79 µM | 370,000 compounds, 1.3% hits;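 active means inhibition above about 21% made by adding two undisclosed values, limit read from the data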
mABHD4 FP: ABHD4 (mouse) inhibition, primary FP screen. 370,000 compounds, 0.54% hits. inhibition, % at 8.92 µM. Q8VD66. purified mABHD4, FP-Rh probe fluorescence polarization;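 active means inhibition exceeding the mean over every tested compound plus 3 SD, cut at about 30% in these data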;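 further: 0% = plate median of compound wells and 100% = S159A mutant with DMSO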
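Material: mouse ABHD4 enzyme, wild type; Benchmarks: S159A mutant high control, sample median low control; Buffer or medium: HEPES pH 7.0, NaCl, Pluronic buffer; Signal: fluorescence polarization; Read-out: percent inhibition of probe binding, normalized to plate controls; Timing: pre-incubation 45 min, probe exposure 60 min, at 25 °C; Dosing: 8.92 µM, single dose.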
DAGLB inh: blocks human DAGLB lipase activity. Q8NCG7. HEK293T DAGLB membrane lysate, EnzChek fluorogenic substrate. inhibition, % at 5.17 µM. 340,000 compounds, 0.059% hits; in the data active means inhibition above about 34%;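 further: 0% = enzyme with vehicle and 100% = wells lacking enzyme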
Target sequence (Q8NCG7 whole entry, looked up): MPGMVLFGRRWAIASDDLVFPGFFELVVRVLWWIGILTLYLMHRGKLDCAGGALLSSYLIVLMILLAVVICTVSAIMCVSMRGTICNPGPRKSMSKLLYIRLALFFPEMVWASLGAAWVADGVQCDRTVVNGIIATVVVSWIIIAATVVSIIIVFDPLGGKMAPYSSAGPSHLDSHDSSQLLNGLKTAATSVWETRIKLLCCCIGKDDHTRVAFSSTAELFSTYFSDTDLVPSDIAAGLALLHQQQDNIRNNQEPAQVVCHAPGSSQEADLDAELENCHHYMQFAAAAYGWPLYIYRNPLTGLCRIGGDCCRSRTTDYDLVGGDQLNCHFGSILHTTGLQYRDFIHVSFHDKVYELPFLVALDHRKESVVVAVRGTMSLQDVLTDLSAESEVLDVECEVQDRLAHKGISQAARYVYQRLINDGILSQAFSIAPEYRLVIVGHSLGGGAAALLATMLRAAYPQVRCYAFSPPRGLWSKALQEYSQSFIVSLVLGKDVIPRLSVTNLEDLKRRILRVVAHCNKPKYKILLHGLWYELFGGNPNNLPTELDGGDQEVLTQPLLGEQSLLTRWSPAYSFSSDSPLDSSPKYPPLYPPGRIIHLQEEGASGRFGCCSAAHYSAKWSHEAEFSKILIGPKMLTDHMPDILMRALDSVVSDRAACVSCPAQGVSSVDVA
HTRA1 inhibitor: blocks human HTRA1 serine peptidase; 340,000 compounds, 0.5% hits; Q92743; recombinant HTRA1, FP-rhodamine activity-based probe, fluorescence polarization; AID 504803; inhibition, % at 5.96 µM; in the data active means inhibition above about 36%;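 further: 0% = enzyme with DMSO and 100% = wells lacking enzyme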
LEDGF integ inh: blocks HIV-1 LEDGF/p75-dependent DNA integration; TR-FRET IN-LEDGF/p75 DNA integration, Eu/Cy5; inhibition, % at 3.7 µM; 370,000 compounds, 0.64% hits; AID 743269;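 active means inhibition above the screen-wide mean plus 3 SD, cut at about 13% in these data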;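 further: signal is the Cy5 over europium emission ratio at 671 and 618 nm; 0% = plate median of compound wells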
rCAG RNA binder: molecules binding r(CAG) RNA repeats; r(CAG) RNA repeat, TO-PRO-1 dye displacement fluorescence; inhibition, % at 3 µM; 370,000 compounds, 1.3% hits; AID 651821;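 active means inhibition above the plate cutoff, the mean of all test compounds on that plate plus 3 SD, cut at about 35% in these data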;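 further: 0% = DMSO alone and 100% = 100 µM mitoxantrone as full dye displacement; higher means more dye released from RNA so lower well fluorescence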
PRMT1 confirm: PRMT1 (human) inhibition, FP confirmation; shares compounds with PRMT1 inh; recombinant His-PRMT1, activity-based probe fluorescence polarization; inhibition, % at 2.79 µM; 3,300 compounds, 42% hits; AID 687036;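 active means mean inhibition across replicates above the hit cutoff derived for the earlier primary screen, cut at about 22% in these data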
Starred values were filed as active, the others as inactive; · = no result given; ! = not active in a repeat. Sampled rows, rich in hits. Any-hit rate of the full collection: about 3.2%.

SMILES	PRMT1 inh	mABHD4 FP	DAGLB inh	HTRA1 inhibitor	LEDGF integ inh	rCAG RNA binder	PRMT1 confirm
NC(=O)C1CCN(C2CC(=O)N(Cc3ccc(N4CCCC4=O)cc3)C2=O)CC1 (configuration not stated)	58*	2	2	-2	-3	1	1
COc1cccc(-c2nc(=S)c3c(n2Cc2ccco2)CCCC3)c1	26*	-6	-13	-18	4	14	1
COc1ccc(C(C[N+](=O)[O-])c2c(-c3ccccc3)cc3ccccn23)cc1OC (configuration not stated)	3	9	1	18	0	8	·
CC1(C)CC2CN(C(=O)Cc3ccccc3)C(C)(C2)C1 (configuration not stated)	1	3	0	-3	1	-6	·
Cc1csc(SCC(=O)Nc2nc(-c3ccccc3)cs2)n1	3	-38	-13	-43	-1	5	·
CCOC(=O)c1[nH]c2ccc(OC)cc2c1NC(=O)/C=C/c1ccc2c(c1)OCO2	0	2	-1	3	0	3	·
COC(=O)c1ccc2nc(-c3ccco3)c(Cc3cccc(F)c3)n2c1	43*	-2	·	·	6	20	36*
CC(=O)Nc1ccc(SCC(=O)N(C)CC(=O)Nc2ccccc2Cl)cc1	58*	5	0	4	-2	4	61*
O=C(c1ccco1)[C@@H]1[C@@H]2C(=O)N(c3ccccc3)C(=O)[C@@H]2C2c3ccccc3C=CN21 (some centres not stated)	15	7	-4	-11	12	11	·
CCOC(=O)N1CCN(c2c(N3CCC(N4CCCCC4)CC3)c(=O)c2=O)CC1	-7	1	2	-7	0	4	·
O=C(Nc1ccccc1C(=O)NC(Cc1c[nH]c2ccccc12)C(=O)O)c1ccccc1 (configuration not stated)	-1	2	4	-5	1	33	·
Cc1cc(NC(=O)c2ccc(Cl)cc2)c(C)cc1O	-5	4	-1	3	4	-2	·
COc1ccc(-n2c(COc3ccc(C)cc3)nnc2SCC(=O)O)cc1	0	17	0	-1	-4	14	·
Cc1ccc(NC(=O)CN(C)C(C)C(=O)N2CC(C)CC(C)C2)cc1 (configuration not stated)	0	2	2	-1	-1	-1	·
O=C(O)c1ccc(-c2ccco2)n1Cc1ccccc1	29*	2	3	2	8	6	6
O=C(/C=C/c1ccc([N+](=O)[O-])cc1)c1ccco1	-3	-2	-1	0	-3	3	·
Cc1cccnc1C(NC(=O)C1CCN(Cc2ccc(Oc3ccccc3)cc2)CC1)c1ccc(F)cc1 (configuration not stated)	-2	6	·	·	0	6	·
O=C1NC(=Nc2ccccc2Cl)S/C1=C\c1ccc(C(=O)O)cc1	1	-4	8	5	2	1	·
O=C(COC(=O)c1cc(S(=O)(=O)N2CCOCC2)ccc1F)Nc1cc([N+](=O)[O-])ccc1F	-2	-3	0	-6	-3	5	·
Cc1ccc(C2C(C(=O)c3ccco3)=C(O)C(=O)N2c2nnc(C)s2)cc1 (configuration not stated)	30*	5	0	5	0	-4	5
COCCN(C(=O)CCCc1nc2ccccc2s1)c1c(N)n(CC(C)C)c(=O)[nH]c1=O	36*	5	0	-1	-3	2	27*
Cc1cccc(N2C(=O)N3[C@@H]4c5ccccc5OC[C@@H]4[C@@H](c4ccccc4)[C@]3(C)C2=O)c1	·	·	-4	-24	·	·	·
CC(C)(C)c1ccc(CC(=O)N2CCC2(C)C(=O)NS(=O)(=O)c2ccc3c(c2)CCO3)cc1 (configuration not stated)	-3	8	·	·	-1	24	·
O=C(O)c1ccccc1NC(=S)NC(=O)c1sc2ccccc2c1Cl	32*	0	1	-1	-8	18	32*
Nc1sccc1C(=O)NCc1ccccc1	34*	-22	·	·	0	8	16
SMILES	PRMT1 inh	mABHD4 FP	DAGLB inh	HTRA1 inhibitor	LEDGF integ inh	rCAG RNA binder	PRMT1 confirm
CCOC(=O)Cc1csc(N/N=C/c2ccc(Cl)cc2)n1	-13	-4	-9	-2	4	4	·
COC(=O)Nc1ccc(SCC(=O)c2ccccc2)cc1	26*	-8	-2	-6	0	-4	21
Cc1cc(C)c2[nH]c(=O)c(CN(Cc3cccs3)C(=S)NCc3ccco3)cc2c1	35*	0	8	-77	7	9	0
COc1cc(SSc2cc(OC)cc([N+](=O)[O-])c2N)c(N)c([N+](=O)[O-])c1	76*	29	6	17	1	19	90*
Oc1ccc(CN2CCN(Cc3ccccc3)CC2)c2cccnc12	3	8	3	28	-4	0	·
O=C(O)c1cc(=S)nc[nH]1	39*	16	0	-3	-1	-2	60*
Cc1cccc2cc3c(N)c(C(=O)N4CCOCC4)sc3nc12	36*	-7	3	-13	-1	11	12
COc1ccc(N2C(=O)CC(NCc3cccc(F)c3)C2=O)cc1 (configuration not stated)	55*	7	-3	5	-3	1	5
N#Cc1c(SCc2c(Cl)cccc2Cl)nc(N)[nH]c1=S	43*	-12	6	-15	-4	23	11
COc1ccc(S[C@]2(C(=O)N3CCCC3)CC(=O)N(C(=O)C3CC3)[C@@H]2c2ccc(OC)cc2)cc1	38*	-1	·	·	1	8	36*
Cc1cc2nc(-c3ccco3)c(CC(C)(C)C)n2c(C)c1Br	6	7	·	·	6	15	·
Cc1ccc2nc(-c3ccco3)c(Cc3ccsc3)n2c1	35*	11	·	·	-1	11	27*
COc1ccc(CCn2c(-c3ccc(C(C)(C)C)cc3)n[nH]c2=S)cc1OC	1	0	-2	0	3	1	·
O=C(N/N=C\c1ccccc1OCc1ccccc1)c1ccco1	2	-15	-1	-18	-3	2	·
Cc1ccc(CNC(=O)c2c(-c3ccccc3)sc3ccccc23)o1	39*	-28	-8	-18	-1	8	1
CN1CCc2nc(SCC(=O)Nc3ccc(OC(F)(F)F)cc3)c(C#N)c(-c3cccs3)c2C1	40*	-10	-5	-3	6	21	41*
CC(C)(C)n1nnnc1C(c1ccccc1)N1CCN(c2ccc(F)cc2)CC1 (configuration not stated)	1	-2	·	·	-2	-2	·
Cc1sc2ncnc(Sc3ccccc3C(=O)Nc3ccc(Br)cc3)c2c1C	35*	-4	-5	-50	-5	12	23*
C=C1C(=O)C23C(O)C1CCC2C12CCCC(C)(COC(C)=O)C1C(O)C3(O)OC2 (configuration not stated)	31*	8	1	-3	0	3	33*
CCCN1C(=O)S/C(=C\c2ccc(N3CCOCC3)o2)C1=O	26*	-5	-7	6	0	10	-72
Cc1nn(C)cc1/C=N\NC(=O)Cc1ccc([N+](=O)[O-])cc1	-1	-2	0	4	-1	-1	·
O=C(Nc1nccs1)C1CCCCN1S(=O)(=O)c1ccccc1 (configuration not stated)	-4	-2	-2	3	0	-3	·
